Consider 15 compounds from article PMC8255191 (European Journal of Medicinal Chemistry, 2021).

Where “and” joins values, the source holds several entries; their conditions need not be identical. Identical values can stand only once. Like-named read-outs stand apart in the source and are kept apart here.

Series [1] concerns the target D2pol: polymerase domain of dengue 2 virus (Dengue virus type 2, UniProt P14340). The series can be described thus: In vitro polymerase assay. Format: biochemical. The note with it: read-out: IC50 D2pol; polymerase activity.
Series [2] addresses D2 NS5: full length DENV protein (Dengue virus type 2, UniProt P14340). In words: In vitro polymerase assay. Format: biochemical, dengue 2 virus. The note with it: read-out: IC50 D2 NS5, polymerase activity.
For series [3], the target named is ZIKV NS5: full length ZIKV protein (Zika virus, UniProt A0A024B7W1). In words: In vitro polymerase assay. The note with it: read-out: IC50 ZIKV NS5, polymerase activity. Format: biochemical.
The test system of series [4] is DENV-2. The note with it: read-out: IC50 DENV-2; cited from earlier work.
For series [5], the system named is ZIKV. The note with it: read-out: IC50 ZIKV; cited from earlier work.
The nature of series [6]: Cytotoxicity, CellTiter-Glo 2.0 luminescent cell viability assay. Format: cell-based. The note with it: human, Huh7 cells.
Series [7] in a line: ABTS radical decolorization assay. Format: physicochemical. The note with it: 10 μM-1 mM, 10 min; Fig. 2. A digest of the protocol:
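ABTS radical cation solution, diluted 1:100 in ethanol to an absorbance of 0.70 (±0.02) at 734 nm, serves as the control solution. Test compound or ascorbic acid reference, dissolved in DMSO at 10 μM, 50 μM, 0.1 mM, 0.2 mM, 0.5 mM or 1 mM, is added. A734 is read after exactly 10 min, and %scavenging = [(A0 − As)/A0] × 100, with the control run in each assay.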

A short description of series [8]: Stability towards oxidative stress. Format: physicochemical. The note with it: 40 mM H2O2 in ethanol, argon atmosphere; data not shown.
In series [9] the test system is PR8 H1N1. In words: Time-of-addition, In Cell Western of hemagglutinin. Format: cell-based, Influenza A virus.
The subject of series [10] is influenza A virus strains PR8 H1N1, pandemic 2009H1N1, avian Ulster H7N1. Format: cell-based.
Series [11] deals with DENV. In words: In vitro resistance selection in Huh7 cells, NS3/NS5 population sequencing. Format: cell-based, Dengue virus serotype 2 (New Guinea C).
The subject of series [12] is ZIKV. The description is as above. Format: cell-based, Zika virus (H/PF/2013).
Series [13] has as its system DENV NS3 and NS5 proteins. Format: cell-based, DENV-2. The note with it: for expression of NS5 protein: 6i 50 μM (p ≤ 0.0001 at 16 h), Sofosbuvir 100 μM (from 12 h, p ≤ 0.01); for expression of NS3 protein: 6i 50 μM (p ≤ 0.05 at 12 h), Sofosbuvir 100 μM (from 12 h, p ≤ 0.05).
Series [14] deals with Dengue, Zika, West Nile and Influenza A viruses. The series can be described thus: Antiviral activity, range over the tested viruses. Format: cell-based. The note with it: read-out: IC50 (range over viruses).
Series [15] concerns SARS-CoV-2. The note with it: SARS-CoV-2, Calu-3; literature value in parenthesis; cited from earlier work.
For series [16], the system named is DENV-2. The series can be described thus: Plaque reduction assay. The note with it: Dengue virus, DENV2, read-out: DENV-2 IC50. Format: cell-based, Dengue virus serotype 2 (New Guinea C).

Sequence of ZIKV NS5: full length ZIKV protein (A0A024B7W1 2521-3423 limits assumed): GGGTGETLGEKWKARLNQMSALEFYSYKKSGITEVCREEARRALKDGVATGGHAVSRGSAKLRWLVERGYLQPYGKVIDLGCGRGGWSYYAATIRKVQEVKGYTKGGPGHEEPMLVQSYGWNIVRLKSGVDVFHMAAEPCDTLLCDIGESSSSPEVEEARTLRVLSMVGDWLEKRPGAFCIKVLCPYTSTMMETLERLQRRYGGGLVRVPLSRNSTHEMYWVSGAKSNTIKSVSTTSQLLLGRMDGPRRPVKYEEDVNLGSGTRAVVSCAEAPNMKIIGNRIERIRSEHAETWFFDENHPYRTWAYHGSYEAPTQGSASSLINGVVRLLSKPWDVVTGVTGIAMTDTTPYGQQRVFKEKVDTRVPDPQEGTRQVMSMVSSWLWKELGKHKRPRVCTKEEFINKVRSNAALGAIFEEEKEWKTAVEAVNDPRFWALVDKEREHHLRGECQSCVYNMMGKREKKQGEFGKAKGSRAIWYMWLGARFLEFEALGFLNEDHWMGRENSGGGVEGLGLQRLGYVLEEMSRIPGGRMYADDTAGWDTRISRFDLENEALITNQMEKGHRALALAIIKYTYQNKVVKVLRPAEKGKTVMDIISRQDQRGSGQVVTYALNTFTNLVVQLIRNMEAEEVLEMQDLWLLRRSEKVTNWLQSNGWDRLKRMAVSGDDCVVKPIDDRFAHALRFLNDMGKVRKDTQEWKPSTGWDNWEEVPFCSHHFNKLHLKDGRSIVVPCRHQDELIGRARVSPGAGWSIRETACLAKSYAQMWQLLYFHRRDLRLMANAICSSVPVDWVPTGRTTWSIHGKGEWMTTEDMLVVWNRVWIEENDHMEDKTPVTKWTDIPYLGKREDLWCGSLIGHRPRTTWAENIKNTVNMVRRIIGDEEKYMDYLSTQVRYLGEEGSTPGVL

Regarding `Nc1ncnc2c1ncn2[C@@H]1O[C@H](COP(=O)(O)OP(=O)(O)OP(=O)(O)O)C[C@H]1O` [3'dATP], the values for the IC50 in [1], in [2] and in series [3] were 0.27 ± 0.03 µM, 0.32 ± 0.05 µM and 1 ± 0.2 µM, respectively.

Regarding `Oc1cccc(Nc2nc(NCCOc3ccccc3)nc3[nH]cnc23)c1` [Compound 3], the figures for the 50% inhibitory concentration (IC50) in series [4] and in series [5] were 10 µM and 16.7 µM, respectively.

In the case of `Fc1cccc(Nc2nc(NCCOc3ccccc3)nc3[nH]cnc23)c1` [Compound 6c, N6-(3-fluorophenyl)-N2-(2-phenoxyethyl)-9H-purine-2,6-diamine], the half-maximal cytotoxic concentration (CC50) in series [6] is > 200 µM.

For the compound `CNc1nc(Nc2cccc(C(=O)OC)c2)c2nc[nH]c2n1` [Compound 6d, Methyl 3-((2-(methylamino)-9H-purin-6 yl)amino)benzoate], the CC50 in [6] was > 200 µM.

Take `COC(=O)c1cccc(Nc2nc(NCCO)nc3[nH]cnc23)c1` [Compound 6e, Methyl 3-((2-((2-hydroxyethyl)amino)-9H-purin-6-yl)amino)benzoate]: in series [6], the CC50 was > 200 µM.

Turning to `CNc1nc(Nc2cccc(C(F)(F)F)c2)c2nc[nH]c2n1` [Compound 6g, N2-methyl-N6-(3-(trifluoromethyl)phenyl)-9H-purine-2,6-diamine], the CC50 in [6] was > 200 µM.

For `FC(F)(F)c1cccc(Nc2nc(NCCOc3ccccc3)nc3[nH]cnc23)c1` [Compound 6i, N [2]-(2-phenoxyethyl)-N [6]-(3-(trifluoromethyl)phenyl)-9H-purine-2,6-diamine], the 50% cytotoxic concentration (CC50) in [6] was > 200 µM. In addition, the “radical scavenging activity (% inhibition of the ABTS absorbance at 734 nm)” value in series [7] is “not observed”. The “stability towards oxidative stress” value in series [8] is given as “stable for days”. Further, the “effect on HA expression” value in [9] is “not quite effective”. For the same compound, the “inhibition of viral protein expression” value in series [10] was 20–26% and 28–45%. Also, the “dpi (days post infection to 80% CPE)” value was 6 days in series [11] (6i 15 μM); 7 days in [11] (6i 30 μM); 5 days in series [11] (6i 60 μM); 5 days and 9 days in series [11] (6i 120 μM); 8 days in series [12] (6i 15 μM); 5 days in series [12] (6i 30 μM). Further, the “dpi (days post infection to 80% CPE)” value in series [12] (6i 60 μM) and in [12] (6i 120 μM) was 5 days in each case. The “expression of NS5 protein” value in [13] was “significantly reduced”. The “expression of NS3 protein” value in [13] is reported as “significantly reduced”. In addition, the “MCC NS3/NS5 (Manders' colocalization coefficient)” value in series [13] (6i 50 μM, 16 h post infection, untreated control 0.726 ± 0.135) turned out to be 0.404 ± 0.106. The “MCC NS5/NS3 (Manders' colocalization coefficient)” value in series [13] (6i 50 μM, 16 h post infection, untreated control 0.752 ± 0.125) turned out to be 0.397 ± 0.101. Besides, the IC50 in [14] was in the range of 0.5 to 5.3 µM.

Turning to `Oc1ccc(Nc2nc(NCCOc3ccccc3)nc3[nH]cnc23)cc1O` [Compound 6j, 4-((2-((2-phenoxyethyl)amino)-9H-purin-6-yl)amino)benzene-1,2-diol], the cytotoxic concentration (CC50) in series [6] was > 200 µM.

For `CNc1nc(Nc2cccc(C(=O)O)c2)c2nc[nH]c2n1` [Compound 6l, 3-((2-(methylamino)-9H-purin-6-yl)amino)benzoic acid], the cytotoxic concentration (CC50) in series [6] is > 200 µM.

With `O=C(O)c1cccc(Nc2nc(NCCOc3ccccc3)nc3[nH]cnc23)c1` [Compound 6m, 3-((2-((2-phenoxyethyl)amino)-9H-purin-6-yl)amino)benzoic acid], the 50% cytotoxic concentration (CC50) in series [6] was > 200 µM.

With `Fc1cccc(NNc2nc(NCCOc3ccccc3)nc3[nH]cnc23)c1` [Compound 10a, 6-(2-(3-fluorophenyl) hydrazinyl)-N-(2-phenoxyethyl)-9H-purin-2-amine], the “radical scavenging activity (% inhibition of the ABTS absorbance at 734 nm)” value in [7] is recorded as “clear concentration-dependent radical scavenging activity”. Besides, the “stability towards oxidative stress” value in series [8] is listed as “quickly converted into 11a”.

For `Fc1cccc(/N=N/c2nc(NCCOc3ccccc3)nc3[nH]cnc23)c1` [Compound 11a, 6-((3-fluorophenyl)diazenyl)-N-(2-phenoxyethyl)-9H-purin-2-amine], in series [7], the “radical scavenging activity (% inhibition of the ABTS absorbance at 734 nm)” value was “not observed”. For the same compound, in series [8], the “stability towards oxidative stress” value is “stable for days”.

Consider `CCC(CC)COC(=O)[C@H](C)N[P@](=O)(OC[C@H]1O[C@@](C#N)(c2ccc3c(N)ncnn23)[C@H](O)[C@@H]1O)Oc1ccccc1` [RMD], for which the IC50 in series [15] was 0.28 µM.

As for `NC(=O)c1ncn([C@@H]2O[C@H](CO)[C@@H](O)[C@H]2O)n1` [Ribavirin, reference compound], the CC50 in series [6] was > 200 µM.

Consider `CC(C)OC(=O)[C@H](C)N[P@](=O)(OC[C@H]1O[C@@H](n2ccc(=O)[nH]c2=O)[C@](C)(F)[C@@H]1O)Oc1ccccc1` [Sofosbuvir, reference compound], for which the CC50 in series [6] is > 200 µM. Also, the IC50 in [16] is 3.8 µM. For the same compound, in [13], the “expression of NS5 protein” value is listed as “significantly reduced” and the “expression of NS3 protein” value is “significantly reduced”.
